According to ChEMBL document CHEMBL3751702, “Comprehensive Analysis of Structure-Activity Relationships of α-Ketoheterocycles as sn-1-Diacylglycerol Lipase α Inhibitors” (J Med Chem, 2015):

The molecules below were run against T1, Diacylglycerol lipase-alpha (Homo sapiens, UniProt Q9Y4D2) (assay: Inhibition of full-length human DAGLalpha expressed in HEK293T cell membranes using para-nitrophenylbutyrate by colorimetric assay). Details: not given.
T1 sequence (Q9Y4D2 whole entry): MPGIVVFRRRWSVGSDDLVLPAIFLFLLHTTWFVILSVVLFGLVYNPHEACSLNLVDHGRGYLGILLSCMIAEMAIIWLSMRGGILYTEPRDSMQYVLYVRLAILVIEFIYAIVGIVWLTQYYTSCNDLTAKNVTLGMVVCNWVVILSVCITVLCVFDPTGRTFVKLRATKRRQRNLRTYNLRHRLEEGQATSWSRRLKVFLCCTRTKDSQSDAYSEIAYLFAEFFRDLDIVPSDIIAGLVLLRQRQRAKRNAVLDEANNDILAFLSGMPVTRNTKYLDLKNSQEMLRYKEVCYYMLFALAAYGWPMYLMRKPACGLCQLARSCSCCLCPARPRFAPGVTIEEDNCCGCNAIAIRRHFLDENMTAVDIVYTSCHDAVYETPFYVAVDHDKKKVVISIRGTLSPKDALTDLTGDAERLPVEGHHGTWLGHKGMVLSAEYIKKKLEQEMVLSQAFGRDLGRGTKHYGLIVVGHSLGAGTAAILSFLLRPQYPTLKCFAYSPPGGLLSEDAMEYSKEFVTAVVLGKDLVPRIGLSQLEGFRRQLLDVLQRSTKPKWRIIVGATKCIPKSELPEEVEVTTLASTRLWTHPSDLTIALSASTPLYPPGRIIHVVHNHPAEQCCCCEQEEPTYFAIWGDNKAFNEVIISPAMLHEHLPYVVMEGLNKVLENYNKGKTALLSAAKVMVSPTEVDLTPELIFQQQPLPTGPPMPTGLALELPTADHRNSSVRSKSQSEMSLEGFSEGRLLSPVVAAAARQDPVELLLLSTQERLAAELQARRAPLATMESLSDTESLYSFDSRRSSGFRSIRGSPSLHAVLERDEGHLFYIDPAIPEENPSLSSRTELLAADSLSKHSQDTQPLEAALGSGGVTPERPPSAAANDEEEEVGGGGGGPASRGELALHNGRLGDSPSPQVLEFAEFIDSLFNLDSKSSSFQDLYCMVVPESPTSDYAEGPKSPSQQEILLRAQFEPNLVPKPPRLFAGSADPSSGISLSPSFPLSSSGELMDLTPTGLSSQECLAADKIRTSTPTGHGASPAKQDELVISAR
Format: cell-based, HEK-293T
In short: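 Membranes from HEK293T cells transiently transfected with full-length human DAGL-α (pcDNA3.1; PEI transfection, harvested at 72 h), diluted to 0.05 μg/μL final protein in 50 mM HEPES pH 7.2. Screen at 10 μM in duplicate; dose response by 10-fold serial dilution.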

Structure (SMILES)	IC50
CC(=O)c1cnc(C(=O)CCCCCCc2ccccc2)o1	> 10 µM
O=C(CCCCCCc1ccccc1)c1ccc(-c2ccco2)nn1	> 10 µM
O=C(CCCCCCc1ccccc1)c1nnn[nH]1	> 10 µM
O=C(CCCCCCc1ccccc1)c1noc(-c2ccccn2)n1	> 10 µM
O=C(CCCCCCc1ccccc1)c1nnc(-c2ccccc2)[nH]1	> 10 µM
O=C(CCCCCCc1ccccc1)c1ncc(-c2ccco2)s1	> 10 µM
CN(C)C(=O)c1cnc(C(=O)CCCCCCc2ccccc2)o1	> 10 µM
Cn1nnnc1C(=O)CCCCCCc1ccccc1	> 10 µM
O=Cc1cnc(C(=O)CCCCCCc2ccccc2)o1	> 10 µM
O=C(CCCCCCc1ccccc1)c1nnn(-c2ccco2)n1	> 10 µM
O=C(CCCCCCc1ccccc1)c1nnc(-c2cccs2)s1	> 10 µM
O=C(CCCCCc1ccccc1)c1nc2ccccc2s1	> 10 µM
CC(=O)c1nc2ncccc2o1	> 10 µM
Cn1nnc(C(=O)CCCCCCc2ccccc2)n1	> 10 µM
O=C(CCCCCCc1ccccc1)c1cccnn1	> 10 µM
O=C(CCCCCCc1ccccc1)c1nnn(-c2ccccn2)n1	> 10 µM
O=C(CCCCCCc1ccccc1)c1nc(Br)co1	> 10 µM
O=C(CCCCCCc1ccccc1)c1nnc(-c2ccccn2)[nH]1	> 10 µM
COC(=O)c1nnc(C(=O)CCCCCCc2ccccc2)[nH]1	> 10 µM
COC(=O)c1nc(C(=O)CCCCCCc2ccccc2)no1	> 10 µM
Cc1cnc(C(=O)CCCCCCc2ccccc2)o1	> 10 µM
COc1ccc(-c2cnc(C(=O)CCCCCCc3ccccc3)o2)nc1	> 10 µM
O=C(O)c1cccc(-c2noc(C(=O)CCCCCCc3ccccc3)n2)n1	> 10 µM
O=C(CCCCCCc1ccccc1)c1ncc(Br)o1	> 10 µM
CSc1cnc(C(=O)CCCCCCc2ccccc2)o1	> 10 µM
O=C(CCCCCc1ccccc1)c1nc2cccc(Br)c2o1	> 10 µM
Cc1ccc(-c2cnc(C(=O)CCCCCCc3ccccc3)o2)nc1	> 10 µM

Structure (SMILES)	IC50
O=C(CCCCCc1ccccc1)c1nc2cccc(F)c2o1	> 10 µM
CNC(=O)c1cnc(C(=O)CCCCCCc2ccccc2)o1	> 10 µM
CS(=O)(=O)c1cnc(C(=O)CCCCCCc2ccccc2)o1	> 10 µM
O=C(CCCCCCc1ccccc1)c1ncc(-c2ccccc2)o1	> 10 µM
O=C(CCCCCCc1ccccc1)c1ncc(-c2ccc(C(=O)C(F)(F)F)cc2)o1	> 10 µM
O=C(CCCCCCc1ccccc1)c1ncc(-c2ccc(C(F)(F)F)cn2)o1	> 10 µM
CCCCC(=O)c1nc2ncccc2o1	> 10 µM
COc1ccc(-c2cnc(C(=O)CCCCCCc3ccccc3)o2)cc1	> 10 µM
O=C(CCCCCCc1ccccc1)c1nnn(-c2cccs2)n1	> 10 µM
O=C(CCCCCCc1ccccc1)c1ccc(-c2ccccn2)nn1	> 10 µM
O=C(CCCCCCc1ccccc1)c1ncc(C(F)(F)F)o1	> 10 µM
O=C(CCCCCCc1ccccc1)c1nnc(-c2ccncc2)o1	> 10 µM
O=C(CCCCCCc1ccccc1)c1nnc(-c2ccccn2)o1	> 10 µM
O=C(CCCCCCc1ccccc1)c1nc(-c2ccccn2)co1	> 10 µM
CNC(=O)c1coc(C(=O)CCCCCCc2ccccc2)n1	> 10 µM
O=C(CCCCCCc1ccccc1)c1nncs1	> 10 µM
O=C(CCCCCCc1ccccc1)c1nnc(-c2ccco2)o1	> 10 µM
O=C(CCCCCCc1ccccc1)c1ncc(Cl)o1	> 10 µM
COc1coc(C(=O)CCCCCCc2ccccc2)n1	> 10 µM
O=C(CCCCCCc1ccccc1)c1nnc(-c2ccccn2)s1	> 10 µM
Cc1coc(C(=O)CCCCCCc2ccccc2)n1	> 10 µM
O=C(CCCCCCc1ccccc1)c1ncc(-c2ccccc2F)o1	> 10 µM
O=C(CCCCCCc1ccccc1)c1nnc(-c2cccs2)[nH]1	> 10 µM
O=C(CCCCCCc1ccccc1)c1nnc(-c2cccnc2)o1	> 10 µM
O=C(CCCCCCc1ccccc1)c1ccc(-c2cccs2)nn1	> 10 µM
O=C(CCCCCCc1ccccc1)c1ncc(-c2ccccn2)s1	> 10 µM
O=C(CCCCCc1ccccc1)c1nc2ncccc2s1	> 10 µM

Now from value to molecule:

IC50	Structure (SMILES)
> 10 µM	COC(=O)c1cnc(C(=O)CCCCCCc2ccccc2)o1
2.04 µM	O=C(CCCCCCc1ccccc1)c1nc(-c2cccc(Br)n2)no1
0.0741 µM	CCCCCCCCCCCCCC(=O)c1nc2ncccc2o1
1.05 µM	N#Cc1cccc(-c2noc(C(=O)CCCCCCc3ccccc3)n2)n1
> 10 µM	O=C(CCCCCCc1ccccc1)c1ncc(-c2cccc(F)c2)o1
0.708 µM	O=C(CCCCCc1ccccc1)c1nc2ccc(F)cc2o1
> 10 µM	O=C(CCCCCCc1ccccc1)c1nc(-c2cccc(I)n2)no1
0.0646 µM	CCCCCCCCCCCCCCCC(=O)c1nc2ncccc2o1
> 10 µM	COc1cnc(C(=O)CCCCCCc2ccccc2)o1
> 10 µM	O=C(CCCCCCc1ccccc1)c1nnc(-c2ccco2)[nH]1
2.34 µM	O=C(CCCCCCc1ccccc1)c1nc(I)co1
> 10 µM	O=C(CCCCCCc1ccccc1)c1noc(-c2cccs2)n1
> 10 µM	N#Cc1cnc(C(=O)CCCCCCc2ccccc2)o1
0.631 µM	CCCCCCCC(=O)c1nc2ncccc2o1
0.00363 µM	O=C(CCCCCCCCc1ccccc1)c1nc2ncccc2o1
2.75 µM	O=C(CCCCCCc1ccccc1)c1nc(-c2ccccn2)no1
> 10 µM	O=C(CCCCCCc1ccccc1)c1nnc[nH]1
> 10 µM	COC(=O)c1cccc(-c2noc(C(=O)CCCCCCc3ccccc3)n2)n1
> 10 µM	O=C(CCCCCCc1ccccc1)c1ncco1
> 10 µM	O=C(CCCCCCc1ccccc1)c1ncc(-c2ccc(F)cc2)o1
1.95 µM	O=C(CCCCCCc1ccccc1)c1nc(-c2cccs2)no1
> 10 µM	CCCCCC(=O)c1nc2ncccc2o1
0.575 µM	N#Cc1coc(C(=O)CCCCCCc2ccccc2)n1
0.123 µM	O=C(CCCCCCc1ccccc1)c1nc(C(=O)C(F)(F)F)co1
18.2 µM	O=C(CCc1ccccc1)c1nc2ncccc2o1
2.69 µM	O=C(CCCCCCc1ccccc1)c1nnco1
0.525 µM	O=C(CCCCCCc1ccccc1)c1nc2ncccc2o1
> 10 µM	O=C(CCCCCCc1ccccc1)c1nnc(-c2ccccc2)o1

IC50	Structure (SMILES)
> 10 µM	O=C(CCCCCCc1ccccc1)c1nnc(-c2ccco2)s1
0.389 µM	CS(=O)(=O)c1coc(C(=O)CCCCCCc2ccccc2)n1
1.41 µM	O=C(CCCCCc1ccccc1)c1nc2cc(F)ccc2o1
0.0309 µM	CCCCCCCCCCCC(=O)c1nc2ncccc2o1
> 10 µM	O=C(CCCCCCc1ccccc1)c1nc(-c2cccc(Cl)n2)no1
> 10 µM	O=C(CCCCCCc1ccccc1)c1nnc(-c2ccccc2)s1
> 10 µM	O=C(CCCCCCc1ccccc1)c1ncno1
2.4 µM	CCCCC/C=C\C/C=C\C/C=C\C/C=C\CCCC(=O)c1nc2ncccc2o1
1.51 µM	O=Cc1coc(C(=O)CCCCCCc2ccccc2)n1
0.204 µM	O=C(CCCCCc1ccccc1)c1nc2cnccc2o1
2.24 µM	O=C(CCCc1ccccc1)c1nc2ncccc2o1
1.7 µM	O=C(CCCCCc1ccccc1)c1nc2cccnc2o1
0.0468 µM	O=C(CCCCCCCc1ccccc1)c1nc2ncccc2o1
3.63 µM	O=C(CCCCCc1ccccc1)c1nc2ccccc2o1
0.55 µM	C=CCCCCCCCC(=O)c1nc2ncccc2o1
0.891 µM	O=C(CCCCCc1ccccc1)c1nc2cc([N+](=O)[O-])ccc2o1
0.933 µM	O=C(CCCCCCc1ccccc1)c1nc(-c2ccco2)no1
0.0871 µM	O=C(CCCCCc1ccccc1)c1nc2ccc([N+](=O)[O-])cc2o1
8.71 µM	O=C(CCCCCCc1ccccc1)c1nc(-c2ccccc2)co1
12 µM	O=C(CCCCCc1ccccc1)c1nc2ccccc2[nH]1
0.214 µM	O=C(CCCCCCc1ccccc1)c1nc(C(F)(F)F)co1
1.82 µM	O=C(CCCCCCc1ccccc1)c1ncc(C(=O)C(F)(F)F)o1
3.39 µM	CN(C)C(=O)c1coc(C(=O)CCCCCCc2ccccc2)n1
5.89 µM	O=C(CCCCCc1ccccc1)c1nc2ccc(Br)cc2o1
0.0263 µM	CCCCCCCC/C=C\CCCCCCCC(=O)c1nc2ncccc2o1
1.23 µM	O=C(CCCCCc1ccccc1)c1nc2ncccc2[nH]1
0.195 µM	CCCCCCCC/C=C\CCCCCCCC(=O)c1nc2ccccc2[nH]1

Same assay, conditions: hek-293t

pIC50	Structure (SMILES)
< 5	O=C(CCCCCCc1ccccc1)c1nnn[nH]1
